Laboratory results as given in ChEMBL document CHEMBL1833930, “Synthesis and biological activities of triazole derivatives as inhibitors of InhA and antituberculosis agents” (2011).
≈ marks a conversion by molar mass, not a printed value.

Assays:
[1] = tested on: Mycobacterium tuberculosis; assay: Antimycobacterial activity against Mycobacterium tuberculosis H37Rv by twofold dilution method; format: functional
Procedure, shortened: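 Single colony inoculated into complete Middlebrook 7H9 and grown at 37 °C to exponential phase (~10⁸ CFU/mL, OD600 0.8–1.0). Diluted to ~10⁷ CFU/mL, then streaked onto plates with two-fold serial compound dilutions. MIC was the lowest concentration inhibiting growth. Three independent repeats.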

[2] = biological target: T1, Enoyl-[acyl-carrier-protein] reductase [NADH] (Mycobacterium tuberculosis) (UniProt P9WGR1); assay: Inhibition of Mycobacterium tuberculosis InhA expressed in Escherichia coli BL21 using trans-2-dodecenoyl-Coenzyme A as substrate at 50 uM by spectrophotometry
T1 sequence (whole entry): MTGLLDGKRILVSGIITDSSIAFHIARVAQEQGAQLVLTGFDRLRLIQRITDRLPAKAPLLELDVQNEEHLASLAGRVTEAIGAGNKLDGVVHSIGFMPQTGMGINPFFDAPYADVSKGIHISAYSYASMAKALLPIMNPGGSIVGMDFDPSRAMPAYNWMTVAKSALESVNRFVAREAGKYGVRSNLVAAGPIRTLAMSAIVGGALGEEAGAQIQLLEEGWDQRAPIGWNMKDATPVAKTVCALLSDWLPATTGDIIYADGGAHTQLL
Procedure, shortened: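 Recombinant M. tuberculosis InhA was expressed in E. coli with 1 mM IPTG overnight at 20 °C. It was purified on Ni-NTA and desalted into 30 mM PIPES pH 6.8, 150 mM NaCl. Reactions ran in buffer at pH 6.8 with 150 mM NaCl. Controls were run identically without inhibitor.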

SMILES	MIC [1] [µM]	inhibition [2] [%]
CCCCCCCCn1cc(C(=O)Cc2ccccc2)nn1	83.5 (≈ 25 µg/mL)	25
O=C(Cc1ccc(Cl)cc1Cl)c1cn(Cc2ccc([N+](=O)[O-])cc2)nn1	256 (≈ 100 µg/mL)	
c1ccc(CCc2cn(CC3CCCCC3)nn2)cc1	186 (≈ 50 µg/mL)	
c1ccc(Cc2cn(Cc3ccccc3)nn2)cc1	201 (≈ 50 µg/mL)	
O=C(Cc1ccc(Cl)cc1Cl)c1cn(Cc2ccccc2)nn1	289 (≈ 100 µg/mL)	
COc1cccc(Cn2cc(C(=O)Cc3ccccc3)nn2)c1	81.3 (≈ 25 µg/mL)	10
O=C(Cc1ccccc1)c1cn(Cc2ccc([N+](=O)[O-])cc2)nn1	310 (≈ 100 µg/mL)	
Cc1cc(C)cc(Cn2cc(CCc3ccccc3)nn2)c1	34.3 (≈ 9.99 µg/mL)	11
CCCCCCCCn1cc(C(=O)Cc2ccc(Cl)cc2Cl)nn1	27.2 (≈ 10 µg/mL)	
O=C(Cc1ccccc1)c1cn(Cc2ccccc2)nn1	361 (≈ 100 µg/mL)	13
CCCCCCCCn1cc(C(O)Cc2ccc(Cl)cc2Cl)nn1 (racemic)	67.5 (≈ 25 µg/mL)	
COc1cc(Cn2cc(C(=O)Cc3ccc(Cl)cc3Cl)nn2)cc(OC)c1	246 (≈ 100 µg/mL)	
O=C(Cc1ccccc1)c1cn(CC2CCCCC2)nn1	88.2 (≈ 25 µg/mL)	12
Cc1cc(C)cc(Cn2cc(C(=O)Cc3ccccc3)nn2)c1	> 327	10
c1ccc(Cn2cc(-c3ccccc3)nn2)cc1	> 425	
CCCCCCCCn1cc(CCc2ccccc2)nn1	35 (≈ 9.99 µg/mL)	46
Oc1cc(Cl)ccc1Oc1ccc(Cl)cc1Cl [TRICLOSAN]	34.5 (≈ 9.99 µg/mL)	
CCCCCCCCn1cc(C(O)Cc2ccccc2)nn1 (racemic)	33.2 (≈ 10 µg/mL)	
CCCCCCCCCCCCn1cc(CCc2ccccc2)nn1	≤ 5.9	40
c1ccc(CCc2cn(Cc3ccccc3)nn2)cc1	94.9 (≈ 25 µg/mL)	15
COc1cc(Cn2cc(C(=O)Cc3ccccc3)nn2)cc(OC)c1	> 296	
Cc1cc(C)cc(Cn2cc(C(=O)Cc3ccc(Cl)cc3Cl)nn2)c1	267 (≈ 100 µg/mL)	
CCCCCCCCCn1cc(CCc2ccccc2)nn1	16.7 (≈ 5 µg/mL)	58
COc1cccc(Cn2cc(C(=O)Cc3ccc(Cl)cc3Cl)nn2)c1	13.3 (≈ 5 µg/mL)	
